Test results: paper PMC6007964 (Biochemistry, 2018)
Converted amounts (≈) assume the structure as drawn. Where two headings read alike, the source gives them in different places.

Tests used:
IMP-1 [1] = target: T1, IMP-1 (Serratia marcescens, UniProt P52699); test: IC50 assay, nitrocefin hydrolysis, 10 min preincubation; format: biochemical
VIM-2 [2] = target: T2, VIM-2 (Escherichia coli, UniProt Q5U7L7); test: as above; format: biochemical
L1 [3] = target: T3, L1 (Stenotrophomonas maltophilia, UniProt P52700); test: as above; format: biochemical, S. maltophilia
T3 sequence (P52700 34-290): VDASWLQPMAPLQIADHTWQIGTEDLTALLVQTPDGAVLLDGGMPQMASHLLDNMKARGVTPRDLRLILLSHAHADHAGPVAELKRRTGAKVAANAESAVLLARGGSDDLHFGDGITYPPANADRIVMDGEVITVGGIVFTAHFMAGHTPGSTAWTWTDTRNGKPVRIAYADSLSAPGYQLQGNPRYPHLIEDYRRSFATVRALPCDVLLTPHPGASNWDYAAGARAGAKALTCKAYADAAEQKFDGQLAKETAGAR

NDM-1 [4] = target: T4, NDM-1 (Klebsiella pneumoniae, UniProt C7C422); test: as above; format: biochemical
T4 sequence (C7C422 29-270, looked up, species assumed): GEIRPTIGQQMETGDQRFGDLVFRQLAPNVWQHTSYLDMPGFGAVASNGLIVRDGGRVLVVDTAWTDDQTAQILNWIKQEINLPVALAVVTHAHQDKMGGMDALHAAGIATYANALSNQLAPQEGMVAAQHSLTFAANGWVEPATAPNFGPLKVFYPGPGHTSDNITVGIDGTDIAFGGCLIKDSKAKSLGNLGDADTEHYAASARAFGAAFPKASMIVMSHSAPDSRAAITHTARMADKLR

[5] = test system: K. pneumoniae UWB116 (NDM-1); settings: NDM-1-producing K. pneumoniae clinical isolate, cited from earlier work
E. coli MG1655 IMP-1 = test: Meropenem MIC, broth microdilution; format: cell-based; settings: Escherichia coli, MG1655, read-out: Meropenem MIC
K. pneumoniae Ecl8 NDM-1 = test: Meropenem MIC, broth microdilution; format: cell-based; settings: Klebsiella pneumoniae, ECL8NDM1, read-out: Meropenem MIC
[6] = test system: non-MBL-producing C. freundii; settings: non-MBL-producing strain; cited from earlier work
[7] = test system: S. maltophilia K279a (L1, L2); test: Meropenem MIC, broth microdilution, clinical strain; format: cell-based; settings: Stenotrophomonas maltophilia, read-out: Meropenem MIC
P. putida #UWB24 (VIM-2) = test: as above; format: cell-based; settings: in the absence of inhibitor
[8] = test system: E. coli MG1655 vector only; test: Meropenem MIC, broth microdilution; format: cell-based; settings: Escherichia coli, MG1655, read-out: Meropenem MIC
[9] = test system: non-MBL-producing En. aerogenes; settings: non-MBL-producing strain; cited from earlier work
C. freundii D571 NDM-1 = test: Meropenem MIC, broth microdilution; format: cell-based; settings: Citrobacter freundii, D571NDM1, read-out: Meropenem MIC
[10] = test system: P. aeruginosa UWB41 (VIM-2); test: Meropenem MIC, broth microdilution, clinical strain; format: cell-based; settings: Pseudomonas aeruginosa, read-out: Meropenem MIC
[11] = test system: En. aerogenes 15-8358A NDM-1; test: Meropenem MIC, broth microdilution; format: cell-based; settings: Klebsiella aerogenes, read-out: Meropenem MIC
E. coli MG1655 NDM-1 = test: Meropenem MIC, broth microdilution; format: cell-based; settings: Escherichia coli, MG1655, read-out: Meropenem MIC
[12] = test system: P. aeruginosa UWB78 (VIM-2); test: Meropenem MIC, broth microdilution, clinical strain; format: cell-based; settings: in the absence of inhibitor
[13] = test system: S. maltophilia JKWZP (L1, L2); test: Meropenem MIC, broth microdilution, RND pump knockout strain; format: cell-based; settings: Stenotrophomonas maltophilia, read-out: Meropenem MIC
[14] = test system: non-MBL-producing K. pneumoniae; settings: non-MBL-producing strain; cited from earlier work
E. coli MG1655 VIM-1 = test: Meropenem MIC, broth microdilution; format: cell-based; settings: Escherichia coli, MG1655, read-out: Meropenem MIC
[15] = test system: MBLs (VIM-2, NDM-1, IMP-1, L1); test: IC50 assay, summary over the MBLs tested; format: biochemical
L1 [16] = target: T3, L1; test: Ki determination, slow-binding progress curves with nitrocefin; format: biochemical, S. maltophilia
Summary of the method: (§1)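 Enzyme was added to nitrocefin in excess, with inhibitor dilutions spanning the variable-rate range: IMP-1 60 pM with 25 μM nitrocefin, VIM-2 39.2 pM with 100 μM, NDM-1 600 pM with 15 μM, L1 308 pM with 50 μM. Buffer was 50 mM HEPES pH 7.2, 50 μg/mL BSA, 0.01% Triton X-100, read at 482 nm and 30 °C for 10 min. Progress curves gave kobs; a linear fit of kobs versus [I] gave k–0 and Kiapp, then Ki.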

IMP-1 [17] = target: T1, IMP-1; test: as above; format: biochemical
Summary of the method: as §1

NDM-1 [18] = target: T4, NDM-1; test: as above; format: biochemical
Summary of the method: as §1

VIM-2 [19] = target: T2, VIM-2; test: as above; format: biochemical
Summary of the method: as §1

T1 sequence (P52699 19-246, looked up): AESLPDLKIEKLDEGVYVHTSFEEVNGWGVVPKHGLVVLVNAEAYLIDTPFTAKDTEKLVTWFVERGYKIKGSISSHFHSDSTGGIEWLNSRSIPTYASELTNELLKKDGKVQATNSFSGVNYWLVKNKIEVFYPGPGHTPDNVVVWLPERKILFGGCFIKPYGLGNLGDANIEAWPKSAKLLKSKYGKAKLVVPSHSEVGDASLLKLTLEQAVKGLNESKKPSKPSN

Work on `O=C(O)c1ccccn1` [compound 1, 2-picolinic acid] yielded an IC50 (IMP-1 [1]) of over 100 µM, an IC50 (VIM-2 [2]) of 32.2 µM and an IC50 (L1 [3]) of over 100 µM. It also gave an IC50 (NDM-1 [4]) of over 100 µM.

For `Cc1cccc(C(=O)O)n1` [compound 2, 6-methylpicolinic acid], the IC50 (IMP-1 [1]) was over 100 µM, the IC50 (VIM-2 [2]) was over 100 µM and the IC50 (L1 [3]) was over 100 µM. The IC50 (NDM-1 [4]) was over 100 µM.

In the case of `N[C@H](CN[C@H](CN[C@@H](CC(=O)O)C(=O)O)C(=O)O)C(=O)O` [AMA, aspergillomarasmine A], the “Meropenem MIC” value ([5]; in the presence of 16 mg/L AMA) is given as 0.25 µg/mL and the “Meropenem MIC” value ([5]; in the presence of 32 mg/L AMA) is given as under 0.125 µg/mL.

In the case of `C[C@@H](O)[C@H]1C(=O)N2C(C(=O)O)=C(S[C@@H]3CN[C@H](C(=O)N(C)C)C3)[C@H](C)[C@H]12` [Meropenem], the MIC (E. coli MG1655 IMP-1) is given as 16 µg/mL (≈ 41.7 µM), the MIC (K. pneumoniae Ecl8 NDM-1) is given as over 256 µg/mL and the “Meropenem MIC” value [6] is given as 0.06 µg/mL. For the same compound, the MIC [7] was 16 µg/mL (≈ 41.7 µM), the “Meropenem MIC” value (P. putida #UWB24 (VIM-2)) was 64 mg L^–1 and the MIC [8] was under 0.25 µg/mL. For the same compound, the “Meropenem MIC” value [9] was 0.06 µg/mL, the MIC (C. freundii D571 NDM-1) was 32 µg/mL (≈ 83.4 µM) and the MIC [10] was 128 µg/mL (≈ 334 µM). For the same compound, the MIC [11] was 64 µg/mL (≈ 167 µM), the MIC (E. coli MG1655 NDM-1) was over 256 µg/mL and the “Meropenem MIC” value [12] was 64 mg L^–1. For the same compound, the MIC [13] was 32 µg/mL (≈ 83.4 µM), the “Meropenem MIC” value [14] was at most 0.25 µg/mL and the MIC (E. coli MG1655 VIM-1) was 4 µg/mL (≈ 10.4 µM).

Compound `O=P(O)(O)Cc1ccccn1` [compound 4, (pyridin-2-ylmethyl)phosphonic acid] has an IC50 (IMP-1 [1]) of over 100 µM, an IC50 (VIM-2 [2]) of 171 µM and an IC50 (L1 [3]) of over 1000 µM. The IC50 (NDM-1 [4]) was over 1000 µM.

For `O=C(O)c1cccc(C(N(Cc2ccccc2)C(=O)c2cccs2)P(=O)(O)O)n1` (stereo not shown) [3c, 6-[(N-benzyl-1-thiophen-2-ylformamido)(phosphono)methyl]picolinic acid], the “improved potency compared to 3a” value ([15]; IC50, against NDM-1, VIM-2 and IMP-1) was 1.2–2.8 fold, the IC50 ([15]; read-out: IC50, range, against NDM-1, VIM-2 and IMP-1) was 0.306 to 2.91 µM and the IC50 (IMP-1 [1]) was 2.91 µM. It also gave an IC50 (VIM-2 [2]) of 0.464 µM, a Ki (L1 [16]) of 0.4 ± 0.1 µM and a Ki (IMP-1 [17]) of 0.4 ± 0.2 µM. For the same compound, the “Dissociative t1/2 = 2 / k-0” value (IMP-1 [17]; IMP-1) was 25 min, the Ki (NDM-1 [18]) was 0.034 ± 0.006 µM and the Ki (VIM-2 [19]) was 0.038 ± 0.009 µM. For the same compound, the IC50 (L1 [3]) was 1.57 µM, the “potency compared to 3a” value (L1 [3]; IC50, against L1) was about 0.9 fold and the IC50 (NDM-1 [4]) was 0.306 µM.

Work on `O=C(O)c1cccc(C(O)P(=O)(O)O)n1` (stereo not shown) [3b, 6-[hydroxy(phosphono)methyl]picolinic acid] yielded an IC50 (IMP-1 [1]) of 7.2 µM, an IC50 (VIM-2 [2]) of 1.9 µM and a Ki (L1 [16]) of 0.4 ± 0.1 µM. For the same compound, the Ki (IMP-1 [17]) was 1.5 ± 0.1 µM, the Ki (NDM-1 [18]) was 0.078 ± 0.008 µM and the Ki (VIM-2 [19]) was 0.61 ± 0.04 µM. The “Dissociative t1/2 = 2 / k-0” value (VIM-2 [19]; VIM-2) was 6 min and the IC50 (L1 [3]) was 2.05 µM.
